Test results from ChEMBL document CHEMBL4004830 (J Med Chem, 2017).

How the values were obtained:
[1] = tested on: MV4-11; assay: Induction of apoptosis in human MV4-11 cells assessed as viable cells at 10 times GI50 after 24 hrs by annexin V/propidium iodide staining based flow cytometry (reference value: 93.05%); type: functional
[2] = tested on: MV4-11; assay: Cell cycle arrest in human MV4-11 cells assessed as accumulation at G2/M phase at 5 times GI50 after 24 hrs by propidium iodide staining based flow cytometry (reference value: 18.11%); type: functional
Procedure, shortened: (§1)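 MV4-11 cells were treated with increasing concentrations for 24 h. Cells were then harvested, fixed and stained with propidium iodide before flow cytometric cell cycle analysis.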

[3] = tested on: MV4-11; assay: Induction of apoptosis in human MV4-11 cells assessed as early apoptotic cells at GI50 after 24 hrs by annexin V/propidium iodide staining based flow cytometry (reference value: 2.01%); type: functional
[4] = tested on: MV4-11; assay: Cell cycle arrest in human MV4-11 cells assessed as accumulation at S phase at 10 times GI50 after 24 hrs by propidium iodide staining based flow cytometry (reference value: 21.97%); type: functional; procedure, shortened: as §1
[5] = tested on: MDA-MB-453; assay: Growth inhibition of human MDA-MB-453 cells after 72 hrs by MTT assay; type: functional; conditions: MDA-MB-453, 72 h
Procedure, shortened: (§2)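 72 h antiproliferation assay, resazurin read-out for MV4-11 and MTT read-out for MDA-MB-453; values from at least two replicates.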

[6] = tested on: MV4-11; assay: Growth inhibition of human MV4-11 cells after 72 hrs by resazurin assay; type: functional; conditions: MV4-11, 72 h; procedure, shortened: as §2
[7] = tested on: MV4-11; assay: Induction of apoptosis in human MV4-11 cells assessed as viable cells at 5 times GI50 after 24 hrs by annexin V/propidium iodide staining based flow cytometry (reference value: 93.05%); type: functional
[8] = tested on: MV4-11; assay: Induction of apoptosis in human MV4-11 cells assessed as early apoptotic cells at 10 times GI50 after 24 hrs by annexin V/propidium iodide staining based flow cytometry (reference value: 2.01%); type: functional
[9] = tested on: MV4-11; assay: Cell cycle arrest in human MV4-11 cells assessed as accumulation at sub-G1 phase at GI50 after 24 hrs by propidium iodide staining based flow cytometry (reference value: 0.91%); type: functional; procedure, shortened: as §1
[10] = tested on: MV4-11; assay: Cell cycle arrest in human MV4-11 cells assessed as accumulation at G1 phase at GI50 after 24 hrs by propidium iodide staining based flow cytometry (reference value: 58.99%); type: functional; procedure, shortened: as §1
[11] = tested on: MV4-11; assay: Cell cycle arrest in human MV4-11 cells assessed as accumulation at G1 phase at 5 times GI50 after 24 hrs by propidium iodide staining based flow cytometry (reference value: 58.99%); type: functional; procedure, shortened: as §1
[12] = tested on: MV4-11; assay: Induction of apoptosis in human MV4-11 cells assessed as necrotic cells at 10 times GI50 after 24 hrs by annexin V/propidium iodide staining based flow cytometry (reference value: 0.06%); type: functional
[13] = tested on: MV4-11; assay: Cell cycle arrest in human MV4-11 cells assessed as accumulation at S phase at GI50 after 24 hrs by propidium iodide staining based flow cytometry (reference value: 21.97%); type: functional; procedure, shortened: as §1
[14] = tested on: DU-145; assay: Growth inhibition of human DU145 cells after 72 hrs by resazurin or MTT assay; type: functional; conditions: DU-145, 72 h
[15] = tested on: MV4-11; assay: Cell cycle arrest in human MV4-11 cells assessed as accumulation at sub-G1 phase at 5 times GI50 after 24 hrs by propidium iodide staining based flow cytometry (reference value: 0.91%); type: functional; procedure, shortened: as §1
[16] = tested on: MV4-11; assay: Cell cycle arrest in human MV4-11 cells assessed as accumulation at sub-G1 phase at 10 times GI50 after 24 hrs by propidium iodide staining based flow cytometry (reference value: 0.91%); type: functional; procedure, shortened: as §1
[17] = tested on: MOLM-13; assay: Growth inhibition of human MOLM13 cells after 72 hrs by resazurin or MTT assay; type: functional; conditions: MOLM-13, 72 h
[18] = Growth inhibition of human M249 cells after 72 hrs by resazurin or MTT assay; type: functional; conditions: M249, 72 h
[19] = tested on: MV4-11; assay: Induction of apoptosis in human MV4-11 cells assessed as necrotic cells at GI50 after 24 hrs by annexin V/propidium iodide staining based flow cytometry (reference value: 0.06%); type: functional
[20] = tested on: LNCaP C4-2B; assay: Growth inhibition of human C4-2B cells after 72 hrs by resazurin or MTT assay; type: functional
[21] = Growth inhibition of human MRC5 cells after 72 hrs by resazurin or MTT assay; type: cell-based
[22] = tested on: MDA-MB-468; assay: Growth inhibition of human MDA-MB-468 cells after 72 hrs by resazurin or MTT assay; type: functional; conditions: MDA-MB-468, 72 h
[23] = tested on: MV4-11; assay: Induction of apoptosis in human MV4-11 cells assessed as late apoptotic cells at GI50 after 24 hrs by annexin V/propidium iodide staining based flow cytometry (reference value: 4.87%); type: functional
[24] = tested on: MV4-11; assay: Induction of apoptosis in human MV4-11 cells assessed as viable cells at GI50 after 24 hrs by annexin V/propidium iodide staining based flow cytometry (reference value: 93.05%); type: functional
[25] = tested on: PC-3; assay: Growth inhibition of human PC3 cells after 72 hrs by resazurin or MTT assay; type: functional; conditions: PC-3, 72 h
[26] = tested on: MV4-11; assay: Induction of apoptosis in human MV4-11 cells assessed as necrotic cells at 5 times GI50 after 24 hrs by annexin V/propidium iodide staining based flow cytometry (reference value: 0.06%); type: functional
[27] = tested on: MV4-11; assay: Induction of apoptosis in human MV4-11 cells assessed as late apoptotic cells at 5 times GI50 after 24 hrs by annexin V/propidium iodide staining based flow cytometry (reference value: 4.87%); type: functional
[28] = tested on: A2780; assay: Growth inhibition of human A2780 cells after 72 hrs by resazurin or MTT assay; type: functional; conditions: A2780, 72 h
[29] = tested on: MV4-11; assay: Cell cycle arrest in human MV4-11 cells assessed as accumulation at G1 phase at 10 times GI50 after 24 hrs by propidium iodide staining based flow cytometry (reference value: 58.99%); type: functional; procedure, shortened: as §1
[30] = tested on: NB-4; assay: Growth inhibition of human NB4 cells after 72 hrs by resazurin or MTT assay; type: functional; conditions: NB-4, 72 h
[31] = Growth inhibition of nontransformed human BPH1 cells after 72 hrs by resazurin or MTT assay; type: cell-based; conditions: BPH-1 cells (nontransformed)
[32] = tested on: MV4-11; assay: Cell cycle arrest in human MV4-11 cells assessed as accumulation at G2/M phase at GI50 after 24 hrs by propidium iodide staining based flow cytometry (reference value: 18.11%); type: functional; procedure, shortened: as §1
[33] = Growth inhibition of human M238 cells after 72 hrs by resazurin or MTT assay; type: functional; conditions: M238, 72 h
[34] = tested on: MV4-11; assay: Induction of apoptosis in human MV4-11 cells assessed as late apoptotic cells at 10 times GI50 after 24 hrs by annexin V/propidium iodide staining based flow cytometry (reference value: 4.87%); type: functional
[35] = Growth inhibition of human M229 cells after 72 hrs by resazurin or MTT assay; type: functional; conditions: M229, 72 h
[36] = tested on: MV4-11; assay: Cell cycle arrest in human MV4-11 cells assessed as accumulation at G2/M phase at 10 times GI50 after 24 hrs by propidium iodide staining based flow cytometry (reference value: 18.11%); type: functional; procedure, shortened: as §1
[37] = tested on: MV4-11; assay: Induction of apoptosis in human MV4-11 cells assessed as early apoptotic cells at 5 times GI50 after 24 hrs by annexin V/propidium iodide staining based flow cytometry (reference value: 2.01%); type: functional
[38] = Growth inhibition of human M249R cells after 72 hrs by resazurin or MTT assay; type: functional; conditions: M249, 72 h

SMILES | Activity [1] [%] | Activity [2] [%] | Activity [3] [%] | Activity [4] [%] | GI50 [5] [nM] | GI50 [6] [nM] | Activity [7] [%] | Activity [8] [%] | Activity [9] [%] | Activity [10] [%] | Activity [11] [%] | Activity [12] [%] | Activity [13] [%] | GI50 [14] [nM] | Activity [15] [%] | Activity [16] [%] | GI50 [17] [nM] | GI50 [18] [nM] | Activity [19] [%] | GI50 [20] [nM] | also measured
Cc1nc(NC2CCCC2)sc1-c1ccnc(Nc2ccc(N3CCOCC3)cn2)n1 | 89.53 | 10.91 | 2.33 | 10.53 | 3680 | 209 | 90.43 | 2.83 | 3.43 | 63.57 | 71.66 | 0.35 | 17.77 | > 10000 | 4.09 | 2.6 | 385 | 82 | 0.06 | > 10000 | GI50 at 72 h [21]: > 10000 nM; GI50 [22]: > 10000 nM; Activity [23]: 4.9%; Activity [24]: 92.71%; GI50 [25]: 150 nM; Activity [26]: 0.16%; Activity [27]: 7.03%; GI50 [28]: 58 nM; Activity [29]: 81.18%; GI50 [30]: 681 nM; GI50 at 72 h [31]: > 10000 nM; Activity [32]: 15.3%; GI50 [33]: 2200 nM; Activity [34]: 7.27%; GI50 [35]: 150 nM; Activity [36]: 5.75%; Activity [37]: 2.37%; GI50 [38]: 38 nM
CC(=O)c1c(C)c2cnc(Nc3ccc(N4CCNCC4)cn3)nc2n(C2CCCC2)c1=O [PALBOCICLIB] | 89.91 | 4.13 | 2.54 | 4.67 | 326 | 50 | 90.49 | 2.31 | 1.32 | 75.13 | 88.99 | 0.12 | 12.18 | 5790 | 1.81 | 1.72 | 62 | 1990 | 0.17 | 4150 | GI50 at 72 h [21]: > 10000 nM; GI50 [22]: 5960 nM; Activity [23]: 6.28%; Activity [24]: 90.99%; GI50 [25]: 71 nM; Activity [26]: 0.21%; Activity [27]: 7.16%; GI50 [28]: 32 nM; Activity [29]: 89.5%; GI50 [30]: 66 nM; GI50 at 72 h [31]: 7440 nM; Activity [32]: 11.49%; GI50 [33]: 1970 nM; Activity [34]: 7.65%; GI50 [35]: 1220 nM; Activity [36]: 4.12%; Activity [37]: 2.14%; GI50 [38]: 2960 nM
